Most compounds without a hit are left out; they make up all but 2.2% or so of the library.
IEC-6 tox = counter-screen for KLF5 inhibitors: cytotoxicity in IEC-6 cells | IEC-6 cytotoxicity, luminescence viability | inhibition, % at 5 µM | 290,000 tested, 0.78% active;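 also: 0% = plate median of test compound wells and 100% = cytotoxic reference compound wells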
MT stabilizer = microtubule stabilizers in HeLa cells; HeLa tubulin immunostaining HCS, 24 h; share of cells brighter than vehicle mean+2SD; AID 2205; 200,000 tested, 0.83% active; % tubulin-high responders, % at 10 µM;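 active = plate Z-score above 3 for both tubulin-high and condensed-nucleus cell shares, with cell loss under 80%, at 10 µM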;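 also: anti alpha tubulin signal scored within the nucleus-defined area of each cell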
Ba/F3 V617F tox = lowers viability of Ba/F3 cells expressing EpoR and JAK2V617F | ATP luminescence | inhibition, % at 5.6 µM | 220,000 tested, 1.1% active;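 active = inhibition above the campaign mean plus 3 SD over all tested compounds, cut at about 24% in these data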;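 also: cytokine-independent growth of Ba/F3 cells driven by EpoR plus mutant JAK2; 0% = DMSO-treated cells and 100% = JAK inhibitor I control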
APP transl inh = APP translation inhibition; SH-SY5Y APP 5'UTR-luciferase reporter, luminescence; AID 1285; inhibition, % at 2 µM; 190,000 tested, 0.82% active;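 active = inhibition above a set limit, derived from the sample mean plus 3 SD, cut at about 45% in these data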
b-catenin transl = modulators of beta-catenin nuclear translocation; HeLa beta-catenin nuclear translocation, immunofluorescence imaging; 190,000 tested, 0.3% active; nuclear translocation activity, % at 5 µM;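 active = nuclear translocation activity above 50% at 5 µM, with a well cell count of 50 or more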;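 also: per-cell ratio of nuclear to cytoplasmic median beta-catenin stain intensity; plate controls were DMSO negative control for no effect and GSK-3 inhibitor IX positive control for full effect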
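Test system: HeLa cells, endogenous beta-catenin; Compound: single 5 µM dose plus 0.02–20 µM confirmation series; Times: compound exposure 24 h at 37°C; Signal: fluorescence imaging of beta-catenin antibody stain plus DAPI; Read-out: % activation, nuclear-to-cytoplasmic median beta-catenin signal ratio per cell.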
BaF3 parental = reduces parental Ba/F3 cell viability, JAK2V617F counter-screen; AID 1486; 220,000 tested, 1.1% active; inhibition, % at 5.6 µM; CellTiter-Glo ATP luminescence;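 active = inhibition above a per-campaign cutoff, the mean inhibition of all tested compounds plus 3 SD, cut at about 27% in these data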;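 also: 0% = DMSO wells and 100% = JAK Inhibitor I control wells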
IEC-6 tox confirm = confirmation of cytotoxic compounds in rat IEC-6 intestinal epithelial cells; shares compounds with IEC-6 tox; IEC-6 rat intestinal epithelial viability, luminescence; inhibition, % at 5 µM; 1,900 tested, 63% active; AID 1907;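 also: 0% = vehicle and 100% = reference cytotoxic drug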
* = called active by the depositor; . = no result shown. Rule as the data show it, unless noted: active = inhibition above about 22%; inactive = the rest.

SMILES	IEC-6 tox	MT stabilizer	Ba/F3 V617F tox	APP transl inh	b-catenin transl	BaF3 parental	IEC-6 tox confirm
COC(=O)c1sc(N)c(C(=O)OC)c1COC(=O)c1c(C)noc1C	66.5*	55.8*	71.0*	43.0	24.2	72.9*	41.7*
COc1ccc(/C=N/NC(=O)c2nnn(-c3nonc3N)c2-c2cccs2)c(OC)c1	1.9	.	.	.	.	.	.
COc1ccc(NC(=O)n2ncc3cc(Cl)ccc32)cc1OC	1.5	.	.	.	.	.	.
Cn1ccnc1CN1CCCCC1C(=O)Nc1ccc(Oc2cccnc2)cc1 (stereo not given)	27.1*	.	.	.	.	.	2.8
CN(Cc1c(F)cccc1Cl)C(=O)c1ccc2ccccc2n1	6.7	.	.	.	.	.	.
Cc1ccc(Cn2c(Sc3ncccn3)nc3c2c(=O)[nH]c(=O)n3C)cc1	-3.7	6.5	-0.8	3.2	-1.6	0.5	.
CCNC(=S)N1CCN(CC)CC1	-5.5	4.0	-0.9	0.1	1.6	3.3	.
COc1ccc(Cc2nnc(NC(=O)c3ccc(OC)c(OC)c3)s2)cc1	1.5	.	.	.	.	.	.
COc1ccc(-c2n[nH]c3c2CN(C(=O)c2ccc(OC)c(OC)c2)CC3)cc1	40.1*	.	.	.	.	.	21.7
COc1ccc(-n2nnnc2-c2ccccc2)cc1	51.7*	36.3*	79.6*	89.3*	.	68.1*	50.2*
O=C(Nc1ccc(N2CCN(C(=O)c3cccs3)CC2)cc1)c1ccc([N+](=O)[O-])o1	101.4*	.	.	.	.	.	95.8*
CC(=O)N1CCN(c2ccc(NC(=O)c3ccc([N+](=O)[O-])o3)cc2Cl)CC1	100.6*	.	.	.	.	.	48.3*
O=C(Nc1ccc(S(=O)(=O)N2CCOCC2)cc1)c1ccc([N+](=O)[O-])o1	66.9*	.	68.2*	.	2.4	66.4*	11.5
COc1ccccc1-n1cnc2cc(NCc3ccco3)ccc21	79.6*	32.2*	73.6*	94.3*	131.1*	78.2*	56.3*
COc1ccc(C(=O)COC(=O)CCNS(=O)(=O)c2ccccc2)cc1Br	3.3	.	.	.	.	.	.
C=CCn1c(=O)c(C(=O)NCc2ccccc2Cl)c(O)c2ccccc21	-6.9	.	.	.	.	.	.
COc1cc(OC)cc(C(=O)NCC(=O)OCC(=O)/C=C2/N(C)c3ccccc3C2(C)C)c1	-2.1	2.1	-1.2	12.0	4.4	4.3	.
CCn1c(=O)cc(OCC(=O)NCc2ccc(C)o2)c2ccccc21	22.6*	3.9	2.0	7.7	.	5.6	13.1
O=Cc1ccc2ccc3cccnc3c2n1	1.6	.	.	.	.	.	.
COc1cc(/C=N/NC(=O)CC#N)cc(Br)c1O	36.8*	1.6	-4.3	-6.1	-2.5	-0.4	-6.0
c1cnc2c(c1)ccc1cccnc12	69.6*	5.2	7.2	31.8	2.2	3.5	79.9*
Cc1ccc(Nc2nc(N)nc(CCl)n2)c(C)c1	100.2*	.	98.7*	.	-2.5	30.2*	5.4
CCOC(=O)c1sc2ncn(C(C)C(=O)OC)c(=O)c2c1C (stereo not given)	2.4	2.2	-4.1	-13.7	0.0	0.9	.
CCOC(=O)Cn1c(S(=O)(=O)Cc2cccc(F)c2)nc(-c2ccccc2)c1-c1ccccc1	22.9*	1.1	2.4	5.2	1.2	4.7	20.5
COc1ccccc1-n1c(CCC(=O)O)ccc1-c1ccccc1	0.9	.	.	.	.	.	.
SMILES	IEC-6 tox	MT stabilizer	Ba/F3 V617F tox	APP transl inh	b-catenin transl	BaF3 parental	IEC-6 tox confirm
NNC(=S)Nc1c(Br)cc(F)cc1Br	3.7	.	2.0	.	0.5	-2.4	.
O=C(Nc1nc2ccccc2s1)c1cnccn1	-1.2	1.6	-1.1	-55.5	2.3	3.7	.
CC(=O)/C(C#N)=C1\NC(=O)C(Cc2ccc(C)c(Cl)c2)S1 (stereo not given)	72.4*	.	2.0	.	4.3	4.0	47.5*
Cc1ccccc1OCC(O)CNC1CCC(NCC(O)COc2ccccc2C)CC1 (stereo not given)	100.9*	.	.	.	.	.	101.0*
O=C1C=C(Nc2ccc(Cl)cc2Cl)CC(c2ccco2)C1 (stereo not given)	53.9*	11.2	21.2	12.9	2.0	46.8*	48.3*
CC(=O)NC(c1ccc(C)cc1)c1cc(Cl)c2cccnc2c1O (stereo not given)	93.5*	.	.	.	.	.	69.0*
COc1ccc(N=C2NC(=O)/C(=C\c3ccco3)S2)cc1	-1.6	2.8	2.7	-30.9	0.5	3.5	.
Cc1cccc(C(=O)Nc2ccccc2SCC2CSc3nc4ccccc4c(=O)n32)c1 (stereo not given)	65.6*	1.4	-1.6	-11.1	-1.1	0.8	44.0*
CCc1ccc(-n2cnc3cc(C(=O)NCC(OC)OC)ccc32)cc1	3.3	.	.	.	.	.	.
N#Cc1ccc(NC(=O)CSc2cn[nH]n2)cc1	11.9	.	.	.	.	.	.
Cc1ccc(-n2c(O)c(/C=C3/C(c4ccccc4)=Nc4ccccc43)c(=O)[nH]c2=O)cc1	65.7*	17.6*	74.1*	76.1*	-0.4	60.5*	59.5*
CN(CCOC(=O)c1ccco1)Cc1ccccc1	40.7*	2.2	3.8	8.9	.	5.7	5.1
O=[N+]([O-])c1ccc(N/N=C/c2cccnc2)cc1	24.2*	.	.	.	.	.	5.0
O=C(NC1CCN(C(=S)Nc2ccc(F)cc2)CC1)c1ccco1	3.4	.	.	.	.	.	.
CCOc1ccc(/C=N/NC(=O)C(=O)N2CCCCCC2)c2ccccc12	6.8	.	.	.	.	.	.
CCOc1ccc2nc(-c3ccccc3)[nH]c2c1	42.2*	42.5*	71.5*	-142.2	78.1*	54.0*	29.8*
Cc1noc(C)c1CSc1nc2sc(C)c(C)c2c(=O)n1-c1ccccc1	-0.3	2.0	7.1	11.7	.	11.4	.
Cc1ccc(S(=O)(=O)/N=C(\N)c2ccc(Cl)cc2)cc1	-7.0	.	.	.	.	.	.
COc1ccc(N(C)C2=NS(=O)(=O)c3ccccc32)cc1	54.6*	49.3*	50.0*	.	27.7	61.0*	29.5*
CCC(=O)N1CCN(c2ccc(Cl)cc2NC(=O)c2ccc([N+](=O)[O-])o2)CC1	34.3*	.	.	.	.	.	8.2
CC(=O)c1ccc(N2Cc3ccccc3C3(CCOCC3)C2=N)cc1	12.4	3.2	-4.8	-22.6	0.2	-0.2	.
Cc1ccc(CC(=O)Nc2cc(C)on2)cc1	-2.0	.	.	.	.	.	.
COc1ccc2[nH]c3c(C)c4ccncc4c(C)c3c2c1	73.5*	.	65.1*	.	-2.7	59.9*	58.2*
COc1cccc(/C=N/Nc2snc(SC)c2C#N)c1	44.1*	6.3	0.6	-30.1	-0.8	2.9	36.5*
CCN(CC)c1ccc(-c2nn3c(-c4ccccc4OC)nnc3s2)cc1	92.9*	20.7	93.3*	93.9*	.	87.1*	77.3*
Brc1ccc2[nH]c3c(N4CCc5ccccc5C4)ncnc3c2c1	-1.5	7.0	1.1	10.4	11.4	1.4	.
CN(C)c1ccc(C=NCC2COc3ccccc3O2)cc1 (stereo not given)	4.3	1.3	0.1	-4.4	0.8	3.0	.

Compound activity deposited in PubChem BioAssay by several laboratories.
